ChEMBL document CHEMBL1128459, “Characterization of potent and selective antagonists at postsynaptic 5-HT1A receptors in a series of N4-substituted arylpiperazines” (J Med Chem, 1995)

Assays:
[1] = target: D(2) dopamine receptor (Rattus norvegicus) (UniProt P61169); test: Inhibitory activity against methyl-phenidate-induced gnawing at dopamine receptor D2 in rat
Summary of the method: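 Male Wistar rats (200-220 g) received the test drug sc in water (1.0 mL/kg), then methylphenidate 40.0 mg/kg ip 30 min later. Observation began 30 min after that. Gnawing bouts were counted in 10 s per minute (maximum 10) by a blinded observer.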

[2] = tested on: Rattus norvegicus; test: Compound after subcutaneous administration was evaluated for antagonist activity against hypothermia induced by 8-hydroxy -DPAT in rat; assay type: functional; details: sc, read-out: ID50 (the source's name)
Summary of the method: (§1)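 Male Wistar rats (200-220 g) had rectal temperature taken, then received the test drug sc in distilled water (1.0 mL/kg). After 30 min they got 8-OH-DPAT 0.16 mg/kg sc, and temperature was remeasured 30 min later. Change from basal was scored.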

[3] = species on record: Rattus norvegicus; test: Maximum antagonist effect (% effect) expressed relative to 8-hydroxy-DPAT (100%); assay type: functional
Summary of the method: (§2)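 In the rat rectal-temperature model (sc dosing, 8-OH-DPAT 0.16 mg/kg sc for antagonism), the maximal percentage of induced hypothermia (agonist) and of block of 8-OH-DPAT hypothermia (antagonist) was recorded. Each value is given with the dose at which it was reached.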

[4] = tested on: Rattus norvegicus; test: Minimum effective agonist dose administered subcutaneously; assay type: functional; details: sc, read-out: MED
Summary of the method: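 Male Wistar rats (200-220 g) were given the test drug alone sc in water (1.0 mL/kg), with vehicle reinjected at 30 min. Rectal temperature change from basal was measured 60 min after the first injection. MED for hypothermia was set against vehicle by ANOVA with Dunnett's test, P < 0.05.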

[5] = species on record: Rattus norvegicus; test: Maximum agonist effect (% effect) expressed relative to 8-hydroxy-DPAT (100%); assay type: functional; summary of the method: as §2
[6] = Ratio of MED (agonist) to that of MED (antagonist) values.; assay type: functional
Summary of the method: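 The MED for inducing hypothermia alone was divided by the MED for blocking 8-OH-DPAT (0.16 mg/kg sc) hypothermia. Both MEDs came from sc dosing in male Wistar rats and were tested against vehicle by ANOVA with Dunnett's test, P < 0.05.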

[7] = target: 5-hydroxytryptamine receptor 1B (Rattus norvegicus, UniProt P28564); test: Binding affinity at 5-hydroxytryptamine 1B receptor
Summary of the method: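 Rat frontal cortex membranes (1/40 wt/vol) were homogenized in 50 mM Tris pH 7.7 with pargyline, 4 mM CaCl2 and 0.1% ascorbic acid, then preincubated for 30 min at 37 °C. Labelled with 2.0 nM [3H]-5-HT, with 100 nM 8-OH-DPAT and 100 nM mesulergine masking 5-HT1A/5-HT2A sites; 5-CT defined nonspecific binding.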

[8] = target: T1, 5-hydroxytryptamine receptor 1A (Rattus norvegicus, UniProt P19327); test: Binding affinity at 5-hydroxytryptamine 1A receptor
T1 sequence (P19327 whole entry): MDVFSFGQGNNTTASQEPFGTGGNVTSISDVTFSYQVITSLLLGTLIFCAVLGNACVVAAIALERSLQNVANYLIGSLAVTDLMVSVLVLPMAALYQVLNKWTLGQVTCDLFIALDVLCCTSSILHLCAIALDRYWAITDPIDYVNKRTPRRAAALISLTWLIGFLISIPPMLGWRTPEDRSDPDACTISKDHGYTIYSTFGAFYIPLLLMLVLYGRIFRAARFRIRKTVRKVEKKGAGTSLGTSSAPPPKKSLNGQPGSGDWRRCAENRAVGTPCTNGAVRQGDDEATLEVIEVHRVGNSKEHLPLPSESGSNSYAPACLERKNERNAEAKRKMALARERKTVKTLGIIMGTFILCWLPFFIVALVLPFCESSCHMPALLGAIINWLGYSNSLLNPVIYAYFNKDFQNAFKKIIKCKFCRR
Summary of the method: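 Rat hippocampal membranes (1/100 wt/vol) in 50 mM Tris pH 7.7 with 4 mM CaCl2, 0.1% ascorbic acid and pargyline. Membranes were spun at 25000g, preincubated 30 min at 37 °C and respun, then incubated with 0.4 nM [3H]-8-OH-DPAT for 30 min at 25 °C. 5-HT defined nonspecific binding, and samples were filtered on PEI-soaked GF/B. IC50 came from regression; pKi = −log[IC50/(1+[L]/Kd)].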

[9] = tested on: Rattus norvegicus; test: Minimum effective antagonist dose administered subcutaneously; assay type: functional; details: sc, read-out: MED; summary of the method: as §1
[10] = target: T2, Adrenergic receptor alpha-1 (Rattus norvegicus, UniProt P15823+P23944+P43140); test: In vitro binding affinity towards Alpha-1 adrenergic receptor in rat cortex was determined using [3H]prazosin as radioligand
T2 sequence (P15823 whole entry): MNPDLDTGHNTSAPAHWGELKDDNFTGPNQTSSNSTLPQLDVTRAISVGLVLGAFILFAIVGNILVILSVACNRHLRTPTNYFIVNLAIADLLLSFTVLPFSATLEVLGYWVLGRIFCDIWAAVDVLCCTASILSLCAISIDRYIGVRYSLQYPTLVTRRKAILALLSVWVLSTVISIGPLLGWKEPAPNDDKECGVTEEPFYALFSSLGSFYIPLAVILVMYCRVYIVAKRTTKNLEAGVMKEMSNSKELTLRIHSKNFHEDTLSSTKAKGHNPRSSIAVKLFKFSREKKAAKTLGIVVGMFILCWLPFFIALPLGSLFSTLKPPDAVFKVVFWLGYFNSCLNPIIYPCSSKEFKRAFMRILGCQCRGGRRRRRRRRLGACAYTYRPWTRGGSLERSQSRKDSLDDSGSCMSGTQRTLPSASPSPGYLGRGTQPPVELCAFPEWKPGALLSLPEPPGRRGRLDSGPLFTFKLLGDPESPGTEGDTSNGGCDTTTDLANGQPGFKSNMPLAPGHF
T2 sequence (P23944 whole entry): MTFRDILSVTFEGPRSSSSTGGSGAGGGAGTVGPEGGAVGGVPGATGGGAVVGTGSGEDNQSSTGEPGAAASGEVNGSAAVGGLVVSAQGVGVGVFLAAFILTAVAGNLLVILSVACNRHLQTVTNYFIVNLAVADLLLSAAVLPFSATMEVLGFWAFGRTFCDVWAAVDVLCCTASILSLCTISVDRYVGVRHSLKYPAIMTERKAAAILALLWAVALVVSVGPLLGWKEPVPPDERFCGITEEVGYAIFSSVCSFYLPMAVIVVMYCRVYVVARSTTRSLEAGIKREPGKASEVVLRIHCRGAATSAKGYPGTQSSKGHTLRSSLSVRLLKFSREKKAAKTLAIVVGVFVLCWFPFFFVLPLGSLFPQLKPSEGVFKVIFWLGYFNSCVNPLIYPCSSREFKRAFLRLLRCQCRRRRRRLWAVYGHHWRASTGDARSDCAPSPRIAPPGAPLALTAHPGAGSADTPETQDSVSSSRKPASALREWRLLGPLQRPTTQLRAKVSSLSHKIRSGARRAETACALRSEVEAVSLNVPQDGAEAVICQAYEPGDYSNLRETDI
T2 sequence (P43140 whole entry): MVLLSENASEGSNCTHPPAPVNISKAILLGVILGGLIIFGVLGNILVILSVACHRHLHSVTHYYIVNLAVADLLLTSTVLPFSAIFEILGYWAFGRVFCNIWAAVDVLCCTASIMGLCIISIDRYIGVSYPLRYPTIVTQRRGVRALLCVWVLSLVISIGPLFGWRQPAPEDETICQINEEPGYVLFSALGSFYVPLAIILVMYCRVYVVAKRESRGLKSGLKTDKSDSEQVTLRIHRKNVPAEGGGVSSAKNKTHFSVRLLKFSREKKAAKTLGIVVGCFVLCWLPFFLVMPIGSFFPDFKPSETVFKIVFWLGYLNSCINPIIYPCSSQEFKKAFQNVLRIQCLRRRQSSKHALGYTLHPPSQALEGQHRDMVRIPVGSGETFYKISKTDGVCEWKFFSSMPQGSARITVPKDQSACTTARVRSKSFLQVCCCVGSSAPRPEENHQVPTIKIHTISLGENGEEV
Summary of the method: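 Rat frontal cortex membranes (1/80 wt/vol), no preincubation, in 50 mM Tris pH 7.6 with 4 mM CaCl2 and 0.1% ascorbic acid. Ligand 0.2 nM [3H]prazosin, with phentolamine for nonspecific binding. Incubation 60 min at 25 °C, then filtration. IC50 obtained by regression and converted to pKi with radioligand Kd from saturation experiments.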

[11] = target: D(2) dopamine receptor (Rattus norvegicus) (UniProt P61169)
[12] = target: T3, D(2) dopamine receptor (Rattus norvegicus, UniProt P61169); test: In vitro binding affinity towards Dopamine receptor D2 in rat striatum was determined using [3H]-spiperone as radioligand; assay type: tissue-based
Summary of the method: (§3)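 Rat striatal membranes (1/300 wt/vol), no preincubation, in 50 mM Tris pH 7.4 with CaCl2, ascorbic acid, 5 mM KCl, 1 mM MgCl2 and 120 mM NaCl. Ligand 0.2 nM [3H]spiperone, with 100 nM ketanserin masking 5-HT2A sites; raclopride defined nonspecific binding. Incubation 30 min at 37 °C, then filtration. pKi derived from regression-based IC50.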

[13] = target: Serotonin 1a (5-HT1a) receptor/Adrenergic receptor alpha-1 (Rattus norvegicus) (UniProt P15823+P23944+P43140+P19327); test: Ki ratio measured as the Ki values of alpha-1 adrenergic receptor to that of 5-hydroxytryptamine 1A receptor; assay type: protein assay
[14] = target: T3, D(2) dopamine receptor; test: In vitro binding affinity towards Dopamine receptor D2 in rat striatum was determined using [3H]spiperone as radioligand; assay type: tissue-based; summary of the method: as §3

Sequence of D(2) dopamine receptor (Rattus norvegicus) (P61169 whole entry): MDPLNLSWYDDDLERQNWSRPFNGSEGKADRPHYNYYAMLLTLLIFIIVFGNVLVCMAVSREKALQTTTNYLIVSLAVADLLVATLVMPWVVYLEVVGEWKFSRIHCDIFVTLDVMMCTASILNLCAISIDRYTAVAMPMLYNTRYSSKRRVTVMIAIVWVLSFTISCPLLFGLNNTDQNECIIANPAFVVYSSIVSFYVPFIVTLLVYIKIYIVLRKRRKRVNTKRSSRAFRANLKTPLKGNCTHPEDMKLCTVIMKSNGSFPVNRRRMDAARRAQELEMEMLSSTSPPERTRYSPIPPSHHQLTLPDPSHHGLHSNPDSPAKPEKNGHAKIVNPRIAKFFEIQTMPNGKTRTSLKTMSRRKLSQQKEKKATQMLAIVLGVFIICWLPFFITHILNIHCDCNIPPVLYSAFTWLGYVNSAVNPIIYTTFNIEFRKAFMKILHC
T3 sequence (P61169 whole entry): as above
Sequence of 5-hydroxytryptamine receptor 1B (P28564 whole entry): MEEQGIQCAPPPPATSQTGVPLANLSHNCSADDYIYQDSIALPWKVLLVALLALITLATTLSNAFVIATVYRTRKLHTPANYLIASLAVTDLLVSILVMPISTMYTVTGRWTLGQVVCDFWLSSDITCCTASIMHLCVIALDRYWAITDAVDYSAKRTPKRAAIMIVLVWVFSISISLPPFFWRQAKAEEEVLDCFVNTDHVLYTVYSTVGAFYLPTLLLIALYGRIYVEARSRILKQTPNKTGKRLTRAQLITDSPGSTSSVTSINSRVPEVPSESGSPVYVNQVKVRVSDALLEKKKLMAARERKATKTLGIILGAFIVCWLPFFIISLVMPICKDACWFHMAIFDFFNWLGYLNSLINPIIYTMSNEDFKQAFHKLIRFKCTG

Compound: c1ccc2c(c1)CC2CCCN1CCN(c2cccc3ccoc23)CC1 (stereo not given)
- ID50 [1]: 40 mg/kg
- ED50 [2]: 2.5 mg/kg
- Max effect [3]: 47%
- minimal effective dose [4]: 10 mg/kg
- Max effect [5]: 46%
- Ratio [6]: 4
- Ki [7]: 1410 nM
- Ki [8]: 2.82 nM
- minimal effective dose [9]: 2.5 mg/kg

Compound: COc1ccccc1N1CCN(C[C@@H](C(=O)NC(C)(C)C)c2ccccc2)CC1
- ED50 [2]: 2.45 mg/kg
- Max effect [3]: 73%
- Log Ki [10]: -5.94
- ID50 [11]: > 40 mg/kg
- minimal effective dose [4]: 40 mg/kg
- Max effect [5]: 50%
- Ki [12]: 389 nM
- Ratio [6]: 16
- Ki [7]: > 10000 nM
- minimal effective dose [9]: 2.5 mg/kg
- Ki ratio [13]: 35.6

Compound: COc1ccccc1N1CCN(CCCCN2C(=O)c3ccccc3C2=O)CC1 [NAN-190]
- ED50 [2]: 97 mg/kg
- Ki [14]: 31.6 nM
- Max effect [3]: 56%
- ID50 [11]: 10 mg/kg
- minimal effective dose [4]: 5 mg/kg
- Max effect [5]: 100%
- minimal effective dose [9]: 0.63 mg/kg

Compound: c1ccc2c(c1)CC2CCN1CCN(c2cccc3ccoc23)CC1 (stereo not given)
- ID50 [1]: > 40 mg/kg
- ED50 [2]: 1.12 mg/kg
- Max effect [3]: 91%
- minimal effective dose [4]: > 40 mg/kg
- Max effect [5]: 21%
- Ratio [6]: > 32
- Ki [7]: 1510 nM
- Ki [8]: 1.41 nM
- minimal effective dose [9]: 1.25 mg/kg

Compound: c1ccc2c(c1)CC2CCN1CCN(c2cccc3c2OCCO3)CC1 (stereo not given)
- ED50 [2]: 0.65 mg/kg
- Max effect [3]: 76%
- Log Ki [10]: -7.66
- ID50 [11]: > 40 mg/kg
- minimal effective dose [4]: 40 mg/kg
- Max effect [5]: 32%
- Ki [12]: 49 nM
- Ratio [6]: 32
- Ki [8]: 0.589 nM
- minimal effective dose [9]: 1.25 mg/kg
- Ki ratio [13]: 35.4

Compound: c1ccc2c(c1)CCC2CCN1CCN(c2cccc3c2OCCO3)CC1 (stereo not given)
- ID50 [1]: > 40 mg/kg
- ED50 [2]: 1.29 mg/kg
- Max effect [3]: 94%
- minimal effective dose [4]: > 40 mg/kg
- Max effect [5]: 19%
- Ratio [6]: > 63.5
- Ki [8]: 1.58 nM
- minimal effective dose [9]: 0.63 mg/kg
